This excerpt belongs to a sample that is enriched for hits.
HSF1 inhib: HSF1 inhibitors in luciferase reporter cells, primary screen, cell-based, NIH3T3, luminescence; NIH3T3-HGL HSE-luciferase, MG132-induced, luminescence 8 h; stronger effect = lower value; activity change, negative = inhibition, % at 7.5 µM (by protocol); 300,000 compounds, 0.77% hits; AID 2098, 2009;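 active = more than half of replicate wells show activity change below -50%, luminescence cut by over half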;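 also: luciferase reports HSF-1 transcriptional activity via heat shock element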
Hsp70 activator: Hsp70 transcriptional activators, primary screen, cell-based, HeLa, Hsp70 promoter luciferase, luminescence, 10 µM. 200,000 compounds, 0.04% hits. AID 1203, 2008. activation, % at 10 µM. HeLa Hsp70 promoter luciferase reporter; scaled: vehicle 0, proteasome-inhibitor control 100%;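 active = activation above the mean across all tested compounds plus 3 SD, cutoff set per campaign, cut at about 5.5% in these data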
T cruzi repl: inhibitors of intracellular T. cruzi growth, primary screen, luminescence, NIH3T3 host cells. T. cruzi beta-gal in NIH3T3, 90 h. inhibition, % (no concentration beside the values). 300,000 compounds, 1.4% hits;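 active = mean inhibition across valid replicates above about 55%, limit read from the data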;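 also: signal also drops with host cell toxicity which is not excluded here; higher percent means less beta-gal luminescence so fewer parasites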
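Test system: β-gal T. cruzi (Tulahuen C4) inside NIH/3T3 cells / Quantity: 5,000 cells/well / Measured by: luminescence from GalScreen with 0.05% NP40, read after 60 min / Medium: DMEM plus 2% FBS / Measure: parasite load inhibition, % / Reagent: Tulahuen C4 trypomastigotes, 5000/well / Schedule: co-culture of at least 90 h after 3 h attachment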
L major viab: Leishmania major promastigote growth inhibition, primary screen; 200,000 compounds, 9% hits; inhibition, % at 10 µM; Leishmania major promastigotes, resazurin fluorescence viability; in the data active = inhibition above about 50%;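 also: promastigotes grown with compound for 44 hours at 28 °C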
HSF-1 act: HSF-1 activators, primary screen, NIH3T3-HGL cells, MG132 stress, luminescence, single point. NIH3T3-HGL HSF-1 luciferase reporter, 8 h; 100% = twice DMSO control signal. activation, % at 9 µM. 300,000 compounds, 1.7% hits. AID 504408, 2011;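 active = mean replicate activation of at least 50% with a set share of replicates each reaching 50%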
Numbers stand for hits; i = inactive; ? = inconclusive; nt = no result given.

SMILES	HSF1 inhib	Hsp70 activator	T cruzi repl	L major viab	HSF-1 act
OCCCN=c1cc(-c2ccccc2)oc2ccc(Cl)cc12	i	i	i	100.3	?
O=S(=O)(c1ccc(-c2ccccn2)s1)N1CCC2(CC1)OCCO2	i	nt	i	nt	i
O=C(Nc1ccc(O)cc1)c1ccc2c(c1)C(=O)N(Cc1ccco1)C2=O	i	i	i	61	i
FC(F)(F)c1cccc(NC(=S)Nc2ccc(Cl)c(Cl)c2)c1	i	nt	i	nt	i
CCOC(=O)C1(Cc2cccc(OC)c2)CCN(Cc2ccc(OC)c(OC)c2)CC1	i	i	i	91	i
COc1ccc2[nH]c(C)c(CCNc3ccc(C(F)(F)F)cc3[N+](=O)[O-])c2c1	i	i	i	i	61
N#C/C(=C/c1ccccc1[N+](=O)[O-])c1nc(C2CC2)cs1	i	i	i	i	101
CCCN1Cc2cccc(C(=O)N3CCN(c4cc(Cl)ccc4C)CC3)c2C1=O	i	i	i	97	i
COc1ccc(CNC(=O)C(C)OC(=O)CCN2C(=O)C3CC=CCC3C2=O)cc1 (configuration not stated)	i	nt	i	nt	i
CCOC(=O)c1ccc(N2C(=O)c3n[nH]c(C)c3C2c2cccnc2)cc1 (configuration not stated)	i	i	i	i	i
COc1ccc(S(=O)(=O)N2CCC(C)CC2)cc1N(C)S(=O)(=O)c1ccccc1	i	nt	i	nt	i
O=C(Nc1ccc(SC(F)F)cc1)c1ccc(F)cc1	i	i	i	i	?
COc1ccc(C2CC(C(F)(F)F)n3nc(C(=O)Nc4c(C)n(C)n(-c5ccccc5)c4=O)c(Cl)c3N2)cc1 (configuration not stated)	i	i	i	69	i
Cc1ccc(NC(=O)c2cnccn2)cc1S(=O)(=O)N(C)C	i	i	i	83	i
C=C(C)COc1ccc2c(C)c(CCC(=O)NC3CC3)c(=O)oc2c1	i	nt	i	nt	i
Cc1ccccc1C(=O)c1cccn1CC(=O)NCCN1CCN(c2cccc(C)c2C)CC1	i	i	i	100	i
c1ccc(Nc2nc(-c3ccccn3)cs2)cc1	i	i	i	101	i
Cc1cc([N+](=O)[O-])ccc1NC(=O)CCC(=O)N1CCCC1	i	nt	i	nt	i
O=C(CNc1cc(S(=O)(=O)N2CCOCC2)ccc1NCC1CCCO1)Nc1ccc(F)c(F)c1 (configuration not stated)	i	nt	i	nt	i
O=C1CC(c2cccs2)Cc2nc(NCC3CCCO3)ncc21 (configuration not stated)	i	i	i	i	i
CCC(C)(C)NC(=O)C(c1ccc(C)o1)N(Cc1ccc2c(c1)OCO2)C(=O)c1snc(C(N)=O)c1N (configuration not stated)	i	nt	i	nt	i
COc1ccc(N2CCN(c3ccc(C(=O)O)cc3[N+](=O)[O-])CC2)cc1	i	nt	i	nt	i
O=C(c1nc2ncccn2n1)N1CCc2ccccc2C1	i	i	i	91	i
O=C(CCn1c(=S)oc2ccccc21)N1CCCCC1	i	i	i	i	54.5
CC(OC(=O)/C=C/c1cccc(Cl)c1)C(=O)NC1CCCCC1C (configuration not stated)	i	nt	i	nt	i
SMILES	HSF1 inhib	Hsp70 activator	T cruzi repl	L major viab	HSF-1 act
Cc1nc(NC(=O)/C=C/c2ccc(C(C)(C)C)cc2)sc1C(=O)N(C)C	i	i	i	60.8	i
COc1cccc(CC2(CO)CCCN(CC3=Cc4cc(Cl)ccc4OC3)C2)c1 (configuration not stated)	i	i	i	i	i
CSc1nnc(C2CCN(CC(=O)Nc3ccccc3N3CCOCC3)CC2)n1C	i	nt	i	nt	i
COc1ccccc1-c1nn2c(=O)cc(C)nc2s1	i	i	i	i	i
O=C1CN(c2nnnn2-c2ccccc2)CCN1	nt	i	nt	i	nt
O=c1oc(-c2cccs2)nc2sc3c(c12)CCC3	i	i	i	i	i
CCCN(CCC)C(=O)c1cc([N+](=O)[O-])cc2c1-c1ccc([N+](=O)[O-])cc1C2=C(C#N)C#N	i	nt	79.8	nt	i
Cc1cc(C)n(CCc2nc(-c3ccc(-c4ccccc4)cc3)cs2)n1	i	i	i	i	52
CCOc1nsc(OCC)n1	i	nt	i	nt	i
Nc1cc(Cl)nnc1Cl	i	nt	i	nt	i
C/C(=N\N=C(N)N)c1cccc([N+](=O)[O-])c1	i	i	i	63.5	i
CCN(CC)c1ccc(/C=N/NC(=O)c2ccc3c(c2)OCCO3)cc1	-52.5	nt	i	nt	i
Cc1csc(NC(=O)C2CCCN(S(=O)(=O)c3ccc(Br)s3)C2)n1 (configuration not stated)	i	i	i	61	i
CC(CCc1ccccc1)NC(=O)CNC(=O)c1cccs1 (configuration not stated)	i	nt	i	nt	i
CCOC(=O)Cn1c(=O)oc2cc(S(=O)(=O)N3CCCc4ccccc43)ccc21	i	i	i	81	i
CCc1c(O)cc2n(c1=O)-c1ccc(Cl)cc1C2(C)C	i	i	i	71.1	i
CCc1ccc(-c2cc(C)no2)cc1S(=O)(=O)NCCCN1CCN(c2ccccc2)CC1	i	nt	i	nt	i
COc1ccc(-c2c(C(C)=O)c(C)nc3sc4c(=O)[nH]nnc4c23)cc1	i	i	i	58.9	i
O=C(CCS(=O)(=O)c1ccc(Br)cc1)NCc1ccc(F)cc1	i	nt	i	nt	i
c1ccc(Cc2noc(CN3CCN(C4CCc5ccccc5C4)CC3)n2)cc1 (configuration not stated)	i	i	?	87	i
Cc1cccc(NS(=O)(=O)c2ccc(NC(=O)CN(c3cc([N+](=O)[O-])ccc3C)S(C)(=O)=O)cc2)c1	i	i	74.7	i	i
O=C(Cn1nnc(-c2ccc(S(=O)(=O)N3CCCC3)cc2)n1)Nc1ccccc1-n1cccc1	i	i	i	95.5	i
CCN(CC)P(=O)(Nc1ccc(C)cc1Br)c1ccc(N(C)C)cc1NC(=O)c1ccco1 (configuration not stated)	i	i	64.4	64.9	i
O=C(CCc1ccc(Oc2cc([N+](=O)[O-])cc([N+](=O)[O-])c2)cc1)N1CCCCC1	i	i	i	92	i
Cc1ccc(S(=O)(=O)CC(C)N2CCN(C3CCCCC3)CC2)cc1 (configuration not stated)	i	i	i	90	i
COc1ccccc1N=C(C)C1=C(O)CC(c2ccccc2)CC1=O (configuration not stated)	i	i	i	53.0	i
O=C(COC(=O)C1CCN(c2ccc(C(F)(F)F)cn2)CC1)Nc1cccc(F)c1	i	nt	i	nt	i
Cc1ccccc1OCCC(=O)OCC(=O)NCCc1ccccc1	i	nt	i	nt	i
O=C(/C=C\c1ccc(-c2cccc([N+](=O)[O-])c2)o1)N1CCOCC1	i	i	i	i	i

From PubChem
